# Source: ChEMBL document CHEMBL1126796, “2-(Alkylamino)nicotinic acid and analogs. Potent angiotensin II antagonists” (J Med Chem, 1993)
# Tests used:
# Rattus norvegicus [1] = assay: % decrease in blood pressure after 4 hours in male rats at a dose of 0.1 mg/kg by using Renal artery hypertensive model; assay type: functional
# Method in brief: (§1)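 Male Sprague-Dawley rats (300-350 g) were made hypertensive by renal artery ligation and used on day 6 or 7 after ligation. Arterial pressure was measured from an indwelling femoral artery catheter, with blood pressure and heart rate recorded on line. Read-out is % decrease in blood pressure at 4 h, ±SEM, with number of rats.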
# Rattus norvegicus [2] = assay: % decrease in blood pressure after 24 hours at a dose of 0.1 mg/kg in male rats by using Furosemide-treated spontaneous hypertensive model; assay type: functional
# Method in brief: (§2)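 Male SHR, 20-24 weeks old, pretreated with furosemide 10 mg/kg sc at 22 and 4 h before the experiment; compound dosed orally. Arterial pressure was recorded from an indwelling femoral artery catheter with on-line blood pressure and heart rate analysis. Read-out is % fall in blood pressure at 4 h and at 24 h, ±SEM, with number of rats.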
# Rattus norvegicus [3] = assay: % decrease in blood pressure after 24 hours at a dose of 0.3 mg/kg in male rats by using Furosemide-treated spontaneous hypertensive model; assay type: functional; method in brief: as §2
# Rattus norvegicus [4] = assay: % decrease in blood pressure after 4 hours at a dose of 0.3 mg/kg in male rats by using Furosemide-treated spontaneous hypertensive model; assay type: functional; method in brief: as §2
# Rattus norvegicus [5] = assay: % decrease in blood pressure after 4 hours at a dose of 0.3 mg/kg in male rats by using Renal artery hypertensive model; assay type: functional; method in brief: as §1
# Rattus norvegicus [6] = assay: % decrease in blood pressure after 4 hours at a dose of 0.1 mg/kg in male rats by using Furosemide-treated spontaneous hypertensive model; assay type: functional; method in brief: as §2
# [7] = Half-life period of compound after intravenous dose of 0.3 mg/kg; assay type: ADME, organism-based; set-up: dose 0.3 mg/kg, route intravenous; conditions: in vivo
# Method in brief: (§3)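 Male Sprague-Dawley-derived rats. Compound was given in normal saline at 1 mL/kg, either as a slow iv bolus into the jugular vein or orally by gavage. Plasma underwent liquid-liquid extraction and reverse-phase HPLC. Terminal elimination half-life and time of observed peak concentration were taken from the profiles.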
# Rattus norvegicus [8] = assay: % decrease in blood pressure after 4 hours at a dose of 1 mg/kg in male rats by using Renal artery hypertensive model; assay type: functional; method in brief: as §1
# [9] = Tmax value after oral dose of 0.3 mg/kg; assay type: ADME, organism-based; set-up: dose 0.3 mg/kg, route oral; conditions: in vivo; method in brief: as §3
# [10] = Area under curve after oral dose of 0.1 mg//kg; assay type: ADME
# Method in brief: (§4)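 Male Sprague-Dawley-derived rats were dosed with compound in normal saline (1 mL/kg), by gavage or as a slow IV bolus into the jugular vein. Heparinized tail-vein blood was taken at 0.25-24 h, extracted liquid-liquid and assayed by reverse-phase HPLC. Cmax is the observed peak concentration and AUC is mean (SEM). F compares oral with IV AUC, corrected for dose and assuming dose proportionality.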
# [11] = Bioavailability after oral dose of 0.1 mg//kg; assay type: ADME, organism-based; conditions: eutheria, in vivo; method in brief: as §4
# [12] = Tmax value after oral dose of 3 mg/kg; assay type: ADME, organism-based; set-up: dose 3 mg/kg, route oral; conditions: in vivo; method in brief: as §3
# [13] = Volume of distribution of the terminal phase (= CLp+ plasma elimination rate constant) after intravenous dose of 3 mg/kg; assay type: ADME, organism-based; set-up: dose 3 mg/kg, route intravenous; conditions: read-out: Vbeta
# Method in brief: (§5)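 Jugular-vein slow iv bolus (normal saline, 1 mL/kg) in male Sprague-Dawley-derived rats. Plasma was sampled via the tail vein at 0.1–24 h and measured by reverse-phase HPLC after liquid-liquid extraction. Central volume was taken as dose divided by plasma concentration at time zero. Terminal-phase volume was derived from clearance and the plasma elimination rate constant.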
# [14] = Bioavailability after oral dose of 3 mg/kg; assay type: ADME, organism-based; conditions: eutheria, in vivo; method in brief: as §4
# Rattus norvegicus [15] = assay: % decrease in blood pressure after 4 hours in male rats at a dose of 0.3 mg/kg by using Renal artery hypertensive model; assay type: functional; method in brief: as §1
# Rattus norvegicus [16] = assay: % decrease in blood pressure after 24 hours at a dose of 1 mg/kg in male rats by using Furosemide-treated spontaneous hypertensive model; assay type: functional; method in brief: as §2
# [17] = Volume of distribution of the terminal phase (= CLp+ plasma elimination rate constant) after intravenous dose of 1 mg/kg; assay type: ADME, organism-based; set-up: dose 1 mg/kg, route intravenous; conditions: read-out: Vbeta; method in brief: as §5
# [18] = Bioavailability after oral dose of 0.3 mg/kg; assay type: ADME, organism-based; conditions: eutheria, in vivo; method in brief: as §4
# [19] = Area under curve after oral dose of 0.3 mg/kg; assay type: ADME, organism-based; set-up: dose 0.3 mg/kg, route oral; conditions: in vivo; method in brief: as §4
# [20] = Half-life period after oral dose of 0.3 mg/kg; assay type: ADME, organism-based; set-up: dose 0.3 mg/kg, route oral; conditions: in vivo; method in brief: as §4
# [21] = Volume of distribution of the terminal phase (= CLp+ plasma elimination rate constant) after intravenous dose of 0.3 mg/kg; assay type: ADME, organism-based; set-up: dose 0.3 mg/kg, route intravenous; conditions: read-out: Vbeta; method in brief: as §5
# [22] = Half-life period after oral dose of 3 mg/kg; assay type: ADME, organism-based; set-up: dose 3 mg/kg, route oral; conditions: in vivo; method in brief: as §4
# [23] = Area under curve after oral dose of 1 mg/kg; assay type: ADME, organism-based; set-up: dose 1 mg/kg, route oral; conditions: in vivo; method in brief: as §4
# [24] = Plasma clearance after intravenous dose of 3 mg/kg; assay type: ADME, organism-based; set-up: dose 3 mg/kg, route intravenous; conditions: read-out: Clp
# Method in brief: (§6)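 Male Sprague-Dawley-derived rats received a slow iv bolus into the jugular vein of the compound in normal saline (1 mL/kg). Tail-vein heparinized blood was drawn from 0.1 to 24 h and assayed by reverse-phase HPLC after liquid-liquid extraction. Total plasma clearance was calculated as dose divided by AUC and reported as mean (SEM).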
# [25] = Bioavailability after oral dose of 1 mg/kg; assay type: ADME, organism-based; conditions: eutheria, in vivo; method in brief: as §4
# [26] = Half-life period of compound after intravenous dose of 3 mg/kg; assay type: ADME, organism-based; set-up: dose 3 mg/kg, route intravenous; conditions: in vivo; method in brief: as §3
# Rattus norvegicus [27] = assay: % decrease in blood pressure after 4 hours at a dose of 1 mg/kg in male rats by using Furosemide-treated spontaneous hypertensive model; assay type: functional; method in brief: as §2
# [28] = Cmax value after oral dose of 0.3 mg/kg; assay type: ADME, organism-based; set-up: dose 0.3 mg/kg, route oral; conditions: in vivo; method in brief: as §4
# [29] = Volume of distribution of central compartment (= dose+ plasma concentration at time zero) after intravenous dose of 3 mg/kg; assay type: ADME, organism-based; set-up: dose 3 mg/kg, route intravenous; conditions: read-out: VI; method in brief: as §5
# [30] = Tmax value after oral dose of 0.1 mg//kg; assay type: ADME, organism-based; conditions: in vivo; method in brief: as §3
# [31] = Volume of distribution of central compartment (= dose+ plasma concentration at time zero) after intravenous dose of 0.3 mg/kg; assay type: ADME, organism-based; set-up: dose 0.3 mg/kg, route intravenous; conditions: read-out: VI; method in brief: as §5
# [32] = Half-life period of compound after intravenous dose of 1 mg/kg; assay type: ADME, organism-based; set-up: dose 1 mg/kg, route intravenous; conditions: in vivo; method in brief: as §3
# [33] = Plasma clearance after intravenous dose of 0.3 mg/kg; assay type: ADME, organism-based; set-up: dose 0.3 mg/kg, route intravenous; conditions: read-out: Clp; method in brief: as §6
# [34] = Area under curve after oral dose of 3 mg/kg; assay type: ADME, organism-based; set-up: dose 3 mg/kg, route oral; conditions: in vivo; method in brief: as §4
# [35] = Cmax value after oral dose of 0.1 mg//kg; assay type: ADME, organism-based; set-up: dose 0.1 mg//kg, route oral; conditions: in vivo; method in brief: as §4
# [36] = target: T1, Type-1 angiotensin II receptor A (Rattus norvegicus, UniProt P25095); assay: Binding affinity against angiotensin II receptor from rat liver
# T1 sequence (P25095 whole entry): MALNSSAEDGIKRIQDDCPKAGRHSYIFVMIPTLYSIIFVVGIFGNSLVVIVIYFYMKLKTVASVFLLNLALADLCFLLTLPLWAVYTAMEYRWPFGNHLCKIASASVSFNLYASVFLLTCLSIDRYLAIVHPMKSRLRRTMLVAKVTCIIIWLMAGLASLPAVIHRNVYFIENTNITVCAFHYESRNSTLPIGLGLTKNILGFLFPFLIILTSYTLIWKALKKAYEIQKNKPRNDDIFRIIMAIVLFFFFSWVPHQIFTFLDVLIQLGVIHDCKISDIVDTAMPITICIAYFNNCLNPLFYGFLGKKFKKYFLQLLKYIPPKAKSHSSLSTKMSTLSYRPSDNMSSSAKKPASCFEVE
# Method in brief: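 Rat liver membranes were incubated with [125I]-saralasin to measure angiotensin II type 1 receptor binding. Nonspecific binding was defined with 1 µM angiotensin.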
# [37] = Tmax value after oral dose of 1 mg/kg; assay type: ADME, organism-based; set-up: dose 1 mg/kg, route oral; conditions: in vivo; method in brief: as §3
# [38] = Cmax value after oral dose of 1 mg/kg; assay type: ADME, organism-based; set-up: dose 1 mg/kg, route oral; conditions: in vivo; method in brief: as §4
# [39] = Half-life period after oral dose of 0.1 mg//kg; assay type: ADME, organism-based; conditions: in vivo; method in brief: as §4
# [40] = Cmax value after oral dose of 3 mg/kg; assay type: ADME, organism-based; set-up: dose 3 mg/kg, route oral; conditions: in vivo; method in brief: as §4
# [41] = Volume of distribution of central compartment (= dose+ plasma concentration at time zero) after intravenous dose of 1 mg/kg; assay type: ADME, organism-based; set-up: dose 1 mg/kg, route intravenous; conditions: read-out: VI; method in brief: as §5
# [42] = Plasma clearance after intravenous dose of 1 mg/kg; assay type: ADME, organism-based; set-up: dose 1 mg/kg, route intravenous; conditions: read-out: Clp; method in brief: as §6
# [43] = Half-life period after oral dose of 1 mg/kg; assay type: ADME, organism-based; set-up: dose 1 mg/kg, route oral; conditions: in vivo; method in brief: as §4
# Rattus norvegicus [44] = assay: % decrease in blood pressure after 4 hours in male rats at a dose of 0.03 mg/kg by using Renal artery hypertensive model; assay type: functional; method in brief: as §1
# Rattus norvegicus [45] = assay: % decrease in blood pressure after 4 hours in male rats at a dose of 0.01 mg/kg by using Renal artery hypertensive model; assay type: functional; method in brief: as §1
smiles,measurement,setting,value
CCCCN(Cc1ccc(-c2ccccc2-c2nn[nH]n2)cc1)c1ncccc1C(=O)O,Decrease in blood pressure,Rattus norvegicus [1],16%
same,Decrease in blood pressure,Rattus norvegicus [2],22%
same,Decrease in blood pressure,Rattus norvegicus [3],40%
same,Decrease in blood pressure,Rattus norvegicus [4],14%
same,Decrease in blood pressure,Rattus norvegicus [5],45%
same,Decrease in blood pressure,Rattus norvegicus [6],5%
CCCN(Cc1ccc(-c2ccccc2-c2nnn[nH]2)cc1)c1ncccc1C(=O)O,half-life,[7],9.5 h
same,Decrease in blood pressure,Rattus norvegicus [8],40%
same,Tmax,[9],1.4 h
same,AUC,[10],8.21 µg/h/mL
same,bioavailability,[11],97.9%
same,Tmax,[12],0.9 h
same,Decrease in blood pressure,Rattus norvegicus [2],36%
same,Vd,[13],0.12 L/kg
same,bioavailability,[14],36.3%
same,Decrease in blood pressure,Rattus norvegicus [15],36%
same,Decrease in blood pressure,Rattus norvegicus [16],46%
same,Vd,[17],0.13 L/kg
same,bioavailability,[18],97.2%
same,AUC,[19],24.44 µg/h/mL
same,half-life,[20],> 12 h
same,Vd,[21],0.17 L/kg
same,half-life,[22],5.7 h
same,AUC,[23],28.87 µg/h/mL
same,clearance,[24],0.07 mL/min
same,bioavailability,[25],34.9%
same,half-life,[26],6.6 h
same,Decrease in blood pressure,Rattus norvegicus [27],32%
same,Cmax,[28],1350 ng/mL
same,Vd,[29],0.04 L/kg
same,Tmax,[30],1.3 h
same,Vd,[31],0.04 L/kg
same,half-life,[32],7.1 h
same,clearance,[33],0.07 mL/min
same,AUC,[34],90.15 µg/h/mL
same,Cmax,[35],490 ng/mL
same,Ki,[36],0.61 nM
same,Tmax,[37],0.9 h
same,Cmax,[38],2770 ng/mL
same,half-life,[39],≤ 12 h
same,Cmax,[40],9600 ng/mL
same,Vd,[41],0.04 L/kg
same,clearance,[42],0.07 mL/min
same,half-life,[43],6.9 h
same,Decrease in blood pressure,Rattus norvegicus [44],10%
same,Decrease in blood pressure,Rattus norvegicus [45],22%
same,Decrease in blood pressure,Rattus norvegicus [6],23%
